The record followed here is ChEMBL document CHEMBL1151972, “Cytotoxic asterosaponins capable of promoting polymerization of tubulin from the starfish Culcita novaeguineae” (J Nat Prod, 2009).

Test [1] deals with T1, Tubulin (Sus scrofa) (UniProt P02554+P02550). The experiment in a line: Induction of pig brain tubulin polymerization assessed as end point promote coefficient at 11.7 uM by first high-throughput screening end-point assay. The procedure, abridged: (§1)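 Tubulin prepared from pig brain; first high-throughput screening step. Polymerization followed by turbidity, end-point reading of the absorbance change at 350 nm, expressed as Pe (percent end-point promote coefficient). Samples above 20% Pe counted as active. Three independent experiments, eight replicate wells each.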
T1 sequence (P02550 whole entry, looked up): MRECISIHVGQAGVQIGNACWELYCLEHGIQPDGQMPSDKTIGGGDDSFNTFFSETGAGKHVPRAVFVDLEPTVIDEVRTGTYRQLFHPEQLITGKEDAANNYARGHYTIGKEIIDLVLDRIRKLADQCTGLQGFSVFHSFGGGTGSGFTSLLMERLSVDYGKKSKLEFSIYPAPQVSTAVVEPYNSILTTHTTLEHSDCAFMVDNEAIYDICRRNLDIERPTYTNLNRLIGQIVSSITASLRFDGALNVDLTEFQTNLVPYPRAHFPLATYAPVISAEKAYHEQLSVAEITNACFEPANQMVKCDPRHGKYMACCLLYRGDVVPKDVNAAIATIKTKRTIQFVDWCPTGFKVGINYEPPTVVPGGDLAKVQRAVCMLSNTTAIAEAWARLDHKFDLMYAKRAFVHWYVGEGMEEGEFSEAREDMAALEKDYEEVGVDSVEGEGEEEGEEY
T1 sequence (P02554 whole entry, looked up): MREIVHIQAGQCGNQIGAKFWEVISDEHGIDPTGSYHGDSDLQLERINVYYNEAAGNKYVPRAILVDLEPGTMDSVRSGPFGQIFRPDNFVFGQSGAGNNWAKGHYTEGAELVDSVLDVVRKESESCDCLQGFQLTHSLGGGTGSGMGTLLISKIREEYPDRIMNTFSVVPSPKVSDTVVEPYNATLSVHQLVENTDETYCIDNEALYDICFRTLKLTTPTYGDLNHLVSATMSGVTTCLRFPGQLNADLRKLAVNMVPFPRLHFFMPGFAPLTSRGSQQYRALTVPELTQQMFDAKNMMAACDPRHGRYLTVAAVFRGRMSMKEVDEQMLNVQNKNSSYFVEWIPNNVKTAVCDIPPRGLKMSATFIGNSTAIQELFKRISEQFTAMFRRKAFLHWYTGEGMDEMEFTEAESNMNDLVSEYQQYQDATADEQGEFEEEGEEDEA

In test [2] the target is T1, Tubulin (Sus scrofa). Put plainly: Induction of pig brain tubulin polymerization assessed as kinetic promote coefficient at 11.7 uM by first high-throughput screening end-point assay.
Test [3] relates to Bel-7402. The experiment in a line: Cytotoxicity against human Bel7402 cells after 72 hrs by SRB assay. It counts as functional, cell-based. The note with it: Bel-7402, 72 h. The procedure, abridged:
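Human hepatoma BEL7402 cells; sulforhodamine B protein-staining assay after 72 h exposure. Dose-response curves plotted. IC50 = concentration giving 50% reduction in absorbance relative to control cells. Three independent experiments, each concentration in three replicate wells.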
In general terms: The SRB assay estimates cell density from bound dye.

In test [4] the test system is K562. The experiment in a line: Cytotoxicity against human K562 cells after 72 hrs by MTT assay. As to conditions: K562, 72 h. The class given is functional, cell-based. In a few lines:
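Human leukemia K-562 cells; MTT colorimetric viability assay after 72 h exposure. IC50 read from dose-response curves as the concentration giving 50% lower absorbance than control cells. Mean of three independent experiments, triplicate wells per concentration.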
(In general: Formazan colour is commonly taken as a measure of viable cells.)

Test [5] deals with T1, Tubulin (Sus scrofa). The experiment in a line: Induction of pig brain tubulin polymerization assessed as end point promote coefficient at 9.3 uM by first high-throughput screening end-point assay. In a few lines: as §1
For test [6], the target named is T1, Tubulin (Sus scrofa). The experiment in a line: Induction of pig brain tubulin polymerization assessed as kinetic promote coefficient at 9.3 uM by first high-throughput screening end-point assay.
Test [7] concerns the target T1, Tubulin (Sus scrofa). The experiment in a line: Induction of pig brain tubulin polymerization assessed as kinetic promote coefficient at 8.9 uM by first high-throughput screening end-point assay.
Test [8] addresses T1, Tubulin (Sus scrofa). The experiment in a line: Induction of pig brain tubulin polymerization assessed as end point promote coefficient at 8.9 uM by first high-throughput screening end-point assay. In a few lines: as §1

One may read the IC50 as the concentration that inhibits the measured activity by half.

As for `CC(=O)O[C@H]1C(=O)[C@@]2(C)[C@H]([C@H](OC(=O)c3ccccc3)[C@]3(O)C[C@H](OC(=O)[C@H](O)[C@@H](NC(=O)c4ccccc4)c4ccccc4)C(C)=C1C3(C)C)[C@]1(OC(C)=O)CO[C@@H]1C[C@@H]2O`, the Activity in test [1] was 32%; in test [2] it was 100%.
As for `CC[C@@]1(O)C(=O)OCc2c1cc1n(c2=O)Cc2cc3cc(O)ccc3nc2-1` [HYDROXYCAMPTOTHECIN], the IC50 in test [3] was 400 nM; in test [4], 180 nM.
Take `CO[C@@H]1[C@@H](O)[C@H](O[C@H]2[C@H](O[C@@H]3[C@@H](O)[C@H](O[C@H]4C[C@@H]5C(=CC[C@]6(C)[C@@H]([C@H](C)CC[C@H](OS(=O)(=O)O)C(C)C)CC[C@@H]56)[C@@]5(C)CC[C@H](OS(=O)(=O)O)C[C@H]45)O[C@H](CO)[C@H]3O)OC[C@@H](O)[C@@H]2O)O[C@H](C)[C@H]1O` [NOVAEGUINOSIDE C]: the figures for the Activity in test [5] and in test [6] were 42% and 149%, respectively. The figures for the concentration for half-maximal inhibition (IC50) in test [3] and in test [4] were 700 nM and 1300 nM, respectively.
For the molecule `CO[C@@H]1[C@@H](O)[C@H](O[C@H]2[C@H](O[C@@H]3[C@@H](O)[C@H](O[C@H]4C[C@@H]5C(=CC[C@]6(C)[C@@H]([C@H](C)/C=C/[C@@H](C)[C@@H](C)C(=O)NCCS(=O)(=O)O)CC[C@@H]56)[C@@]5(C)CC[C@H](OS(=O)(=O)O)C[C@H]45)O[C@H](CO)[C@H]3O)OC[C@@H](O)[C@@H]2O)O[C@H](C)[C@H]1O` [NOVAEGUINOSIDE D], the figures for the Activity in test [7] and in test [8] were 85% and 23%, respectively. Further, the half-maximal inhibitory concentration (IC50) is 4100 nM in test [3] and 4600 nM in test [4].
